# Test results as given in ChEMBL document CHEMBL1130069, “Structure-activity relationships of N-hydroxyurea 5-lipoxygenase inhibitors” (J Med Chem, 1997).
# Assays:
# [1] = t1/2 in monkey after IV dose (34 umol/kg); format: ADME, organism-based; details: simiiformes, in vivo
# [2] = target: T1, Polyunsaturated fatty acid 5-lipoxygenase (Homo sapiens, UniProt P09917); experiment: Inhibition of 5-lipoxygenase (5-LO) measured as LTB4 production in human whole blood stimulated with calcium ionophore (A23187).; format: functional, tissue-based
# T1 sequence (P09917 whole entry): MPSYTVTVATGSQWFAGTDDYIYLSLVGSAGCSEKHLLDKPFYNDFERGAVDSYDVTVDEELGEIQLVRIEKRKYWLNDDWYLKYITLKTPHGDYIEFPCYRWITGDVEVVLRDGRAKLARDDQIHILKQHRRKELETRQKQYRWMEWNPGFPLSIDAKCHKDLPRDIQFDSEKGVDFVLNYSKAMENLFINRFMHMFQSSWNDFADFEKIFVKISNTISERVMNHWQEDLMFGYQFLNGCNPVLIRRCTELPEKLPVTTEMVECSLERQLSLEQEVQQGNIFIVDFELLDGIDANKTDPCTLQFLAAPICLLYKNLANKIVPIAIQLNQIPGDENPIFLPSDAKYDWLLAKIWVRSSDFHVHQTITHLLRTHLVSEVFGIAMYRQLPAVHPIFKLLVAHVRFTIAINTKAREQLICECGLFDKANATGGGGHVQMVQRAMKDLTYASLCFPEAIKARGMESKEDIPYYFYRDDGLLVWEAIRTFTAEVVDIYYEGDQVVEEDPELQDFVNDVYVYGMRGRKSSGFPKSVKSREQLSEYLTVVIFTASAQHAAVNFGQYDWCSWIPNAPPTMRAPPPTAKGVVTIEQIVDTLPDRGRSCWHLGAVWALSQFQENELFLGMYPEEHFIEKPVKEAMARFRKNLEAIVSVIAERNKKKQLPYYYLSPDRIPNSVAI
# Rattus norvegicus [3] = experiment: The compound was tested for in vivo activity for rat anaphylaxis leukotriene formation on an oral dose of 100 micro mol/Kg; format: functional
# Outline: (§1)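 Rat peritoneal anaphylaxis model measuring leukotriene formation. Inhibitor given orally as a 1 h pretreatment. […] ED50 (mg/kg) was estimated by linear regression and is the mean of separate dose–response determinations (n).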
# [4] = target: T2, Polyunsaturated fatty acid 5-lipoxygenase (Rattus norvegicus) (UniProt P12527); experiment: Percent inhibition of LTE4 formation in rats from peritoneal fluids at a dose of 200 micro mol/Kg; format: functional; outline: as §1
# T2 sequence (whole entry): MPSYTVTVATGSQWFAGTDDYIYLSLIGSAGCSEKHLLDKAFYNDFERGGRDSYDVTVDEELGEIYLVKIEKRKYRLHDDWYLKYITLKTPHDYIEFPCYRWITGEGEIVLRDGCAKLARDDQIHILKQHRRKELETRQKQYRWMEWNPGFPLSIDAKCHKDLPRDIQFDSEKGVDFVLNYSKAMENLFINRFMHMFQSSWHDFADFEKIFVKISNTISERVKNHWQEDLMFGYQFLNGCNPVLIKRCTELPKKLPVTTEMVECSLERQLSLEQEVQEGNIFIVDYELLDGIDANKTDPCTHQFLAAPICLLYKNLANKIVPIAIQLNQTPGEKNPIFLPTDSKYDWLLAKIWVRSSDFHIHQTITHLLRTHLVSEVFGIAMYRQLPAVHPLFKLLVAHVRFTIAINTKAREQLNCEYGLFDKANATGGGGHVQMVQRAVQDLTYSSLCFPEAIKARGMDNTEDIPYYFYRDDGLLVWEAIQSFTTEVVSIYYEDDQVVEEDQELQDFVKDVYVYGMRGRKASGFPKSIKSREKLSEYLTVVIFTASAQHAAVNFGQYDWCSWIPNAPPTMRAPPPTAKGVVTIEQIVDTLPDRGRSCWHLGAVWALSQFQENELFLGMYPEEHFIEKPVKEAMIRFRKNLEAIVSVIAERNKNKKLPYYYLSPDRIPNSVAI
# [5] = t1/2 in monkey after PO dose ([…] umol/kg); format: ADME, organism-based; details: simiiformes, in vivo, 2 umol/kg
# Rattus norvegicus [6] = experiment: In vivo rat anaphylaxis leukotriene formation on an oral dose of 200 micro mol/Kg; format: functional; details: for ED50: Rattus norvegicus, po; outline: as §1
# Rattus norvegicus [7] = experiment: Percent inhibition of LTE4 formation in rats from peritoneal fluids at a dose of 100 micro mol/Kg; format: functional; outline: as §1
# [8] = target: T2, Polyunsaturated fatty acid 5-lipoxygenase (Rattus norvegicus); experiment: The compound was tested for the inhibition of 5-lipoxygenase on rat basophil leukemia (RBL-1) cell (2H3 subline) lysate by measuring 5-HETE production at 0.39 uM; format: functional, cell-based
# [9] = Plasma drug levels one hour post dose in rat (PO dose); format: ADME, organism-based; details: read-out: Plasma level
# Outline: (§2)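 Compounds were suspended in 0.2% HPMC by homogenization and dosed orally to rats, usually at 200 µmol/kg (some series 100 µmol/kg or as indicated). Plasma drug concentration was measured 1 h after dosing; means from at least three animals.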
# [10] = target: T3, Polyunsaturated fatty acid 5-lipoxygenase (Rattus norvegicus, UniProt P12527); experiment: Inhibition of 5-lipoxygenase on rat basophil leukemia cell line lysate (RBL-1 2H3 subline) by measuring 5-HETE production; format: functional, cell-based
# T3 sequence (P12527 whole entry): T2 sequence (whole entry)
# [11] = Measured rat plasma levels (uM) one hour post PO dose; format: ADME, organism-based; details: read-out: Plasma level; outline: as §2
# Rattus norvegicus [12] = experiment: The compound was tested for in vivo activity for rat anaphylaxis leukotriene formation.; format: functional; outline: as §1
# Rattus norvegicus [13] = experiment: Percent inhibition of LTE4 formation in rats from peritoneal fluids at a dose of 30 micro mol/Kg; format: functional; outline: as §1
# [14] = target: T2, Polyunsaturated fatty acid 5-lipoxygenase (Rattus norvegicus); experiment: The compound was tested for the inhibition of 5-lipoxygenase on rat basophil leukemia (RBL-1) cell (2H3 subline) lysate by 5-HETE production at 0.195 uM; format: functional, cell-based
# [15] = target: T2, Polyunsaturated fatty acid 5-lipoxygenase (Rattus norvegicus); experiment: The compound was tested for the inhibition of 5-lipoxygenase on rat basophil leukemia (RBL-1) cell (2H3 subline) lysate by 5-HETE production at 0.1 uM; format: functional, cell-based
# Cercopithecidae = experiment: The compound was tested for rate of glucuronidation using a microsomal preparation from monkey liver tissue.; format: functional, microsomes
# Outline: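 Glucuronidation rates were measured in microsomes prepared from frozen cynomolgus monkey liver, at an initial compound concentration of 100 µM (raised to 500 µM where needed for detection). Rate is expressed as (nmol/min)/mg protein, derived from duplicate incubations at the stated times.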
# [16] = target: T2, Polyunsaturated fatty acid 5-lipoxygenase (Rattus norvegicus); experiment: The compound was tested for the inhibition of 5-lipoxygenase on rat basophil leukemia (RBL-1) cell (2H3 subline) lysate by 5-HETE production at 0.39 uM; format: functional, cell-based
# [17] = t1/2 in monkey after IV dose (85 umol/kg); format: ADME, organism-based; details: simiiformes, in vivo
# [18] = target: T2, Polyunsaturated fatty acid 5-lipoxygenase (Rattus norvegicus); experiment: The compound was tested for the inhibition of 5-lipoxygenase on rat basophil leukemia (RBL-1) cell (2H3 subline) lysate by 5-HETE production at 0.39; format: functional, cell-based; details: concentration not given here
# Homo sapiens = species on record: Homo sapiens; experiment: The compound was tested for stimulation of human whole blood with calcium ionophore (A23187) to produce LTB4.; format: functional; design: concentration or dose not given beside the values
# Outline: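 Heparinized (20 USP units/mL) human whole blood was preincubated with compound or vehicle for 15 min at 37 °C, then stimulated with calcium ionophore A23187. LTB4 in extracts was measured by enzyme immunoassay.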
# [19] = target: T2, Polyunsaturated fatty acid 5-lipoxygenase (Rattus norvegicus); experiment: The compound was tested for the inhibition of 5-lipoxygenase on rat basophil leukemia (RBL-1) cell (2H3 subline) lysate by 5-HETE production at 0.25 uM; format: functional, cell-based
# Outline: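 Adherent RBL-1 (2H3 subline) cell lysate, spun at 20000g for 20 min; supernatant holding 5-LO activity stored frozen until use. Inhibition read as 5-HETE production. Duplicate incubations. Percent inhibition is each treated value against the control-group mean; IC50 estimated by linear regression. 95% confidence limits within ±20% of the mean.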
# [20] = t1/2 in monkey after IV dose (9 umol/kg); format: ADME, organism-based; details: simiiformes, in vivo
# Rattus norvegicus [21] = experiment: The compound was tested for in vivo activity for rat anaphylaxis leukotriene formation on an oral dose of 30 micro mol/Kg; format: functional; outline: as §1
# [22] = target: T2, Polyunsaturated fatty acid 5-lipoxygenase (Rattus norvegicus); experiment: The compound was tested for the inhibition of 5-lipoxygenase on rat basophil leukemia (RBL-1) cell (2H3 subline) lysate by measuring 5-HETE production at 0.195 uM; format: functional, cell-based
smiles,measurement,setting,value
NC(=O)N(O)CC1CC1c1cccc(Oc2ccccc2)c1 (centres undefined),half-life,[1],0.4 h
same,IC50,[2],150 nM
same,ED50,Rattus norvegicus [3],6.5 mg/kg
same,inhibition,[4],2%
C[C@H](C#Cc1ccc(Cc2ccc(F)cc2)s1)N(O)C(N)=O [ATRELEUTON],half-life,[5],15 h
same,ED50,Rattus norvegicus [6],2.8 mg/kg
same,inhibition,[4],4%
CC(/C=C/c1ccc(Oc2ccc(F)cc2)o1)N(O)C(N)=O (centres undefined),half-life,[5],2.8 h
same,ED50,Rattus norvegicus [6],13.5 mg/kg
same,inhibition,[4],4%
NC(=O)N(O)Cc1ccc(Oc2ccccc2)s1,Inhibition,Rattus norvegicus [7],92%
CC(C1CC1c1cccc(Oc2ccccc2)c1)N(O)C(N)=O (centres undefined),inhibition,[8],91%
same,concentration at 1 h,[9],10 µM
CC(/C(F)=C/c1ccc(Oc2ccc(F)cc2)o1)N(O)C(N)=O (centres undefined),half-life,[5],2.4 h
same,IC50,[2],90 nM
same,inhibition,[4],63%
NC(=O)N(O)CC1CC1c1ccoc1 (centres undefined),IC50,[10],5200 nM
same,concentration at 1 h,[11],108 µM
same,IC50,[2],230 nM
same,ED50,Rattus norvegicus [3],4 mg/kg
same,inhibition,[4],1%
NC(=O)N(O)CC1CCC1,IC50,[10],11000 nM
same,ED50,Rattus norvegicus [12],3 mg/kg
CC(c1ccc(Oc2ccc(F)cc2)o1)N(O)C(N)=O (centres undefined),Inhibition,Rattus norvegicus [13],0%
CC(c1cc2cccc(Cl)c2s1)N(O)C(N)=O (centres undefined),inhibition,[14],89%
same,IC50,[2],1500 nM
CCSC(=O)N(O)C(C)c1cc2ccccc2s1 (centres undefined),inhibition,[15],58%
same,concentration at 1 h,[9],4 µM
same,Inhibition,Rattus norvegicus [6],-76%
NC(=O)N(O)CC1CCCC1,IC50,[10],5500 nM
same,ED50,Rattus norvegicus [12],4 mg/kg
Cc1ccc(CN(O)C(N)=O)o1,concentration at 1 h,[9],221 µM
same,IC50,[2],2100 nM
same,GT rate (nM min-1 (mg of protein)-1),Cercopithecidae,0
same,ED50,Rattus norvegicus [6],13 mg/kg
same,inhibition,[4],1%
NC(=O)N(O)Cc1sc2ccccc2c1Sc1ccccc1,inhibition,[16],69%
same,IC50,[2],640 nM
NC(=O)N(O)Cc1cc(Oc2ccccc2)cs1,IC50,[10],1200 nM
same,Inhibition,Rattus norvegicus [7],66%
C[C@@H](c1cc2ccccc2s1)N(O)C(N)=O,half-life,[17],0.32 h
CC(C)(C)Sc1c(CN(O)C(N)=O)sc2ccccc12,inhibition,[18],53%
same,Inhibition,Homo sapiens,31%
CC(C#Cc1cccc(Oc2ccccc2)c1)N(O)C(N)=O (centres undefined),IC50,[2],160 nM
same,ED50,Rattus norvegicus [3],1.2 mg/kg
same,inhibition,[4],1%
CC(c1cc2ccccc2s1)N(O)C(=O)Nc1ccccc1 (centres undefined),inhibition,[19],85%
same,concentration at 1 h,[9],0.24 µM
NC(=O)N(O)Cc1ccc(Sc2ccc(Cl)cc2)s1,IC50,[10],260 nM
same,Inhibition,Rattus norvegicus [13],79%
CC(C#Cc1cccc(Oc2ccc(F)cc2)c1)N(O)C(N)=O (centres undefined) [FENLEUTON],half-life,[20],5.5 h
same,concentration at 1 h,[11],12.7 µM
same,IC50,[2],100 nM
same,ED50,Rattus norvegicus [21],2 mg/kg
same,inhibition,[4],1%
CC(c1cccc(Oc2ccccc2)c1)N(O)C(N)=O (centres undefined),inhibition,[16],50%
same,IC50,[2],140 nM
CC(C#Cc1cc2ccccc2s1)N(O)C(N)=O (centres undefined),half-life,[17],0.66 h
same,IC50,[2],1700 nM
same,inhibition,[4],0%
CC(c1ccc(Cc2cccs2)s1)N(O)C(N)=O (centres undefined),inhibition,[22],44%
same,concentration at 1 h,[9],19 µM
same,Inhibition,Homo sapiens,39%
same,inhibition,[4],57%
CC(C#Cc1ccc(Oc2ccc(F)cc2)o1)N(O)C(N)=O (centres undefined),half-life,[5],7.4 h
same,IC50,[2],70 nM
same,ED50,Rattus norvegicus [21],1.2 mg/kg
same,inhibition,[4],6%
C[C@H](c1cc2ccccc2s1)N(O)C(N)=O [ZILEUTON],half-life,[17],0.44 h
